Compounds with a hit are over-represented: about 1.8% of the library has one in this group of screens.
M4 PAM: human M4 muscarinic receptor positive allosteric modulators, primary screen, CHO-K1 cells, Fluo-8 calcium fluorescence; 360,000 tested, 0.4% active; activation, % at 3 µM; CHO-K1 hM4/Gqi5, ACh EC20; 0% = ACh EC20, 100% = maximal ACh; AID 624126, 2012; Muscarinic acetylcholine receptor M4 (Homo sapiens), P08173;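 active means activation above its plate's cutoff, the mean activation of sample wells plus 3 SD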
Target sequence (P08173 whole entry, looked up): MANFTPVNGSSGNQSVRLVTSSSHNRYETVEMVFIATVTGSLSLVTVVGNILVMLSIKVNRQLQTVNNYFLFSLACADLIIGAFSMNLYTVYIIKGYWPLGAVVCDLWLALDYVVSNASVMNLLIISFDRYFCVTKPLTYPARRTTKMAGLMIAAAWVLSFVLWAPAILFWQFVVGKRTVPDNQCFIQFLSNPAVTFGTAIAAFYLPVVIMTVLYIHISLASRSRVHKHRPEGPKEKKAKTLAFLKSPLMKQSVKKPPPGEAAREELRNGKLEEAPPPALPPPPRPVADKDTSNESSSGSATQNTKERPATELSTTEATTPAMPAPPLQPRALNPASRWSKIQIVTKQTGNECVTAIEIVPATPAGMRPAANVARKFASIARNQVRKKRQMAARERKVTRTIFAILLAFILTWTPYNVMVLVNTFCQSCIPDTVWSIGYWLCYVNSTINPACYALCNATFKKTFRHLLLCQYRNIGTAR
CHRM5 antagonist: human M5 muscarinic receptor antagonists, primary screen, CHO cells, Fluo-8 calcium fluorescence; Muscarinic acetylcholine receptor M5 (Homo sapiens), P08912; inhibition, % at 3 µM; CHO-hM5 cells, ACh EC80; 360,000 tested, 0.59% active;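 active means inhibition above a per-plate cutoff, the mean of that plate's test compounds plus 3 SD, cut at about 27% in these data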;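 further: 0% = acetylcholine EC80 with DMSO and 100% = DMSO without agonist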
M5 PAM: human M5 muscarinic receptor positive allosteric modulators, primary screen, CHO-K1 cells, Fluo-8 calcium fluorescence | CHO-K1 hM5, ACh EC20 PAM; 0% = ACh EC20, 100% = ACh EC100 | activation, % at 3 µM | 360,000 tested, 0.3% active | AID 624038, 2012;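 active means activation above the run cutoff, the mean activation of all test compounds plus 3 SD, cut at about 18% in these data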
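Assay system: CHO-K1 hM5 cells / Incubation: Fluo-8 loading 80 min at 37 °C plus 30 min room temperature / Technique: Fluo-8 calcium dye fluorescence, kinetic read / Repeats: single replicate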
M4 ag: human M4 muscarinic receptor agonists, primary screen, CHO-K1 cells, Fluo-8 calcium fluorescence | Muscarinic acetylcholine receptor M4 (Homo sapiens), P08173 | 360,000 tested, 0.14% active | CHO-K1 hM4/Gqi5; vehicle 0%, full acetylcholine response 100% | activation, % at 3 µM;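 active means activation above the run mean over all test wells plus 3 SD, cut at about 32% in these data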;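 further: peak over basal fluorescence ratio per well then scaled between controls; 0% = DMSO wells and 100% = acetylcholine at EC100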
CHRM4 antagonist: human M4 muscarinic receptor antagonists, primary screen, CHO cells, Fluo-8 calcium fluorescence; CHO-hM4 cells, ACh EC80; inhibition, % at 3 µM; AID 624125, 2012; 360,000 tested, 0.73% active;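 active means inhibition above its plate's cutoff, the mean inhibition of sample wells plus 3 SD, cut at about 27% in these data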;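 further: 0% = acetylcholine EC80 with DMSO and 100% = DMSO without agonist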
M5 ag: human M5 muscarinic receptor agonists, primary screen, CHO-K1 cells, Fluo-8 calcium fluorescence | Muscarinic acetylcholine receptor M5 (Homo sapiens), P08912 | CHO-K1 hM5 cells; 0% DMSO wells, 100% maximal acetylcholine response | activation, % at 3 µM | 360,000 tested, 0.19% active | AID 624037, 2012;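 active means activation above the run's mean over test compounds plus 3 SD, cut at about 23% in these data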;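 further: signal is peak over basal fluorescence ratio across the kinetic read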
* marks the source's active call; other numbers are inactive results.

SMILES	M4 PAM	CHRM5 antagonist	M5 PAM	M4 ag	CHRM4 antagonist	M5 ag
COCC(C)NC(=S)Nc1ccccc1[N+](=O)[O-] (stereo not drawn)	5	-12	20*	1	-1	5
COc1ccc(C)c2sc(N(CCCN(C)C)C(=O)c3ccc4c(c3)OCCO4)nc12	67*	8	-26	27	54*	-8
Fc1cccc(F)c1/C=N/NC(=S)Nc1cccnc1	-3	6	-3	0	11	-3
Cc1sc2ncnc(NCC3COc4ccccc4O3)c2c1C (stereo not drawn)	-12	38*	-17	11	32*	1
CCOC(=O)C1CCN(C(=O)CCCN2C(=O)c3ccccc3C2=O)CC1	6	8	10	1	-5	-5
CC(=O)Nc1ccc(NC2=C/C(=N/S(=O)(=O)c3cccs3)c3ccccc3C2=O)cc1	-9	28*	-5	15	11	3
CC(C)Cc1ccc(-c2cc(=O)[nH][nH]2)cc1	-10	28*	-13	20	5	-2
COC(=O)c1cccc(NC(=O)Nc2ccc(Cl)cc2)c1	-9	17	-26	17	2	3
CCCCn1c(N)c(N(CCOC)C(=O)c2cc3c(s2)CCCCC3)c(=O)[nH]c1=O	24*	10	-6	1	-8	-2
O=C1CCCCC1CCc1ccncc1 (stereo not drawn)	3	6	2	0	-2	-1
Cc1ccc(NS(=O)(=O)c2ccc(C(=O)NCc3ccccn3)cc2)cc1	-8	9	-6	15	5	22
COc1ccc(C(=O)C(C)[n+]2ccc(C)c3ccccc32)cc1[N+](=O)[O-] (stereo not drawn)	-14	4	-13	4	27*	-9
Cc1csc(CNC(=O)c2ccc(OC3CCN(CCc4ccccc4)CC3)cc2)n1	-16	2	-1	2	11	-9
COc1ccc(N=Nc2ccc(O)c3ncccc23)cc1	-2	1	6	1	-5	6
COc1ccc(COc2ccccc2C(=O)NCc2ccccc2)cc1F	-15	28*	-19	14	19	4
O=C(Nc1cccc([N+](=O)[O-])c1)NC1CCCCCCC1	-13	29*	-16	15	6	8
COc1ccc(Oc2nc3c(c(=O)n(C)c(=O)n3C)n2Cc2ccccc2)cc1	30*	-6	12	0	0	-2
O=C(OCCN1CCCCC1)C1(c2ccccc2)CCCC1	-25	99*	-18	1	91*	-11
CCC(=O)c1ccccc1OCCCN1CCC(Cc2ccccc2)CC1	-18	12	-28	24	42*	-11
Cc1ccc(/C=C/C(=O)NC2CCCCCCC2)o1	28*	5	2	0	7	-2
CCOC(=O)c1c(S(=O)(=O)NCC(=O)Nc2ccc(F)cc2F)c(C)n(C)c1C	18*	-13	13	0	-8	-1
CC1CCCCN1C(=O)CSc1nc(N)nc(N)n1 (stereo not drawn)	26*	10	-4	1	-6	0
COc1cc(Cl)ccc1OCc1cc(C(=O)N2CCCCCC2)no1	0	10	-3	3	-22	-6
O=C(CSc1nc(C(F)(F)F)cc(=O)[nH]1)Nc1ccc2c(c1)OCCO2	4	-1	1	0	3	3
C(#Cc1ccccc1)C[N+]1(CC#Cc2cccc3ccccc23)CCCC1	-14	29*	-20	1	5	-10
SMILES	M4 PAM	CHRM5 antagonist	M5 PAM	M4 ag	CHRM4 antagonist	M5 ag
CC(C)(C)C(=O)NC(=S)NNC(=O)c1ccc(-c2ccccc2)cc1	-54	97*	-39	141*	98*	101*
CNc1cncc(-c2ccc(OC)cc2)n1	3	0	0	1	-1	0
COc1ccc(OC)c(C(=O)COC(=O)c2c(OC)cccc2OC)c1	-4	-6	-3	4	-1	-1
CCOC(=O)c1oc2ccc(CNCCO)c(Cl)c2c1C	2	-2	2	1	-1	-4
CN(C)c1ncnc2c1ncn2[C@H]1CN(Cc2cccnc2)C[C@@H](CO)O1	1	-9	3	1	-8	-1
COc1ccc(CN(CCNC(=O)CCCCC(=O)NCCN(Cc2ccc(OC)cc2)C(C)C)C(C)C)cc1	-63	48*	-31	0	82*	-21
CCc1noc(N)c1C(=O)Nc1ccc(Cl)cc1	5	-5	5	0	5	-3
COc1ccc(C(=O)NC(=S)Nc2ccc(N3CCOCC3)cc2)cc1Cl	-3	-1	1	6	-10	-1
CNC(=O)c1ccc(NC(=O)C2CCN(c3ncnc4sc(C)c(C)c34)CC2)cc1	9	19	-12	72*	70*	-1
O=C(NC(Cc1ccccc1)C(=O)O)/C(=C\c1ccc(Br)cc1)NC(=O)c1ccc(Br)o1 (stereo not drawn)	-4	-8	6	0	15	2
CC1(c2nnnn2-c2ccc3c(c2)OCCO3)CCC(=O)N1C1CCN(Cc2ccccc2)CC1 (stereo not drawn)	0	2	-3	0	8	-1
CC(C)Cc1ccc(C(C)NC(=O)c2ccc(=O)[nH]c2)cc1 (stereo not drawn)	-15	10	-13	22	9	25*
COCCNc1nc(-c2cc(F)ccc2C)c2sc(-c3ccccc3)cc2n1	0	6	-4	0	-3	-3
CCc1nc2ccc(C(=O)Nc3cccc(OCC(=O)N(C)C)c3)cn2c1N(C)Cc1cc2ccccc2s1	-12	33*	-22	15	34*	-2
CCCCNC(=O)C1(C)CCCCN1C(=O)c1ccc(C#N)cc1 (stereo not drawn)	-1	-2	1	0	0	-1
